Measured values from article PMC3190289 (Clinical and Experimental Gastroenterology, 2011).
Read-outs that look alike come from different tables or passages of the source.

Columns and labels:
[1] = cited from earlier work
intragastric pH = settings: cited from earlier work
[2] = Plasma pharmacokinetics after single oral doses in healthy subjects; type: in vivo, human; settings: for Subjects with detectable plasma concentrations: single oral dose; for AUC values in CYP2C19 poor metabolizers relative to overall means: two CYP2C19 poor metabolizer subjects
[3] = Safety analysis: treatment-emergent adverse events after single doses; type: in vivo, human; settings: healthy subjects; for Incidence of treatment-emergent adverse events: single-dose administration
Summary of the method: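 Open-label two-period crossover in 44 subjects aged 20–54. Each period gave one oral dose after an overnight fast of at least 8 h, with a 60-min postdose fast; washout at least 7 days. All dosed subjects were analysed. A treatment-emergent AE started or worsened after first dose and within 30 days of last dose. Terms were coded to MedDRA 13.1 system organ class and preferred term; the investigator judged relatedness. Results were summarised descriptively per regimen.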

[4] = postdose, single dose 60 mg, healthy subjects

Row | Structure (SMILES) | Time of first peak of plasma concentration-time profile ([1]; after administration) [h] | Half-life [1] [h] | Time of second peak of plasma concentration-time profile ([1]; postdose) [h] | Percentage of time with intragastric pH > 4 (intragastric pH; 0–24 hours after the same dose (60 mg)) | Subjects with detectable plasma concentrations ([2]; 12 hours postdose) [%] | Subjects with detectable plasma concentrations ([2]; 16 hours postdose) [%] | Subjects with detectable plasma concentrations ([2]; 24 hours postdose) [%] | Time of first peak of mean plasma concentration-time curve [2, 4] | Time of second peak of mean plasma concentration-time curve [2, 4] [h] | AUC values in CYP2C19 poor metabolizers relative to overall means [2] | Adverse events considered related to the study drug by the investigator ([3]; single dose) | Incidence of flatulence ([3]; single dose) [%] | Incidence of headache ([3]; single dose) [%] | Incidence of joint injury ([3]; single dose) [%] | Incidence of treatment-emergent adverse events [3] [%] | Increase in bioavailability at steady state ([1]; after five days of once-daily dosing) [fold] | Time of maximum plasma concentrations ([1]; postdose) | Percentage of time with intragastric pH > 4 (intragastric pH; 0–24 hours after the same dose (40 mg), ref 10) [%] | Percentage of time with intragastric pH > 4 (intragastric pH; 0–24 hours after the same dose (40 mg), ref 12) [%] | Adverse events reported by two or more subjects ([3]; single dose)
1 | Cc1c(OCC(F)(F)F)ccnc1C[S@@+]([O-])c1nc2ccccc2[nH]1 [dexlansoprazole] | 1 to 2 | 1 to 2 | 4 to 5 | approximately 60% | 100 | 88 | 63 | approximately 2 hours | ~5 | substantially higher | only one adverse event (nausea) | 5 | 9 | 5 | 21 |  |  |  |  | 
2 | COc1ccc2nc([S@@+]([O-])Cc3ncc(C)c(OC)c3C)[nH]c2c1 [esomeprazole] |  |  |  |  | 80 | 39 | 9 |  |  | substantially higher |  |  |  |  | 14 | ~2.5 | approximately 1.6 hours | 54 | 52 | No adverse event
